According to the M2OR odorant receptor database:

How the values were obtained:
Or1m1 (Mus musculus) = molecular target: T1, Or1m1 (Mus musculus) (UniProt Q8VFM9); conditions: stereoisomer not certain
T1 sequence (whole entry): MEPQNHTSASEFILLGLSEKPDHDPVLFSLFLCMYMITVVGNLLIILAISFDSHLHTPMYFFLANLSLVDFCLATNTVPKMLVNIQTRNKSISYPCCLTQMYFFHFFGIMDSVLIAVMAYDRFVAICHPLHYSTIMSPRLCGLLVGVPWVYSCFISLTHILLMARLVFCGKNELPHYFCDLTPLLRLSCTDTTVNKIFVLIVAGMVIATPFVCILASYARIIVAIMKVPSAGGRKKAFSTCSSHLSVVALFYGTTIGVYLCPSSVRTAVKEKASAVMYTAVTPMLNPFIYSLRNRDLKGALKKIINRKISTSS
Outline: (§1)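 Whether a receptor–molecule pair is responsive (active) rests on the original authors' judgment that its measured signal was statistically different from baseline. Pairs without that judgment are non-responsive (inactive). Sources used varied assay methods, commonly transient luciferase assays in mammalian cell lines.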

Or5ar1 (Mus musculus) = molecular target: T2, Or5ar1 (Mus musculus) (UniProt Q8VGS3); conditions: stereoisomer not certain
T2 sequence (whole entry): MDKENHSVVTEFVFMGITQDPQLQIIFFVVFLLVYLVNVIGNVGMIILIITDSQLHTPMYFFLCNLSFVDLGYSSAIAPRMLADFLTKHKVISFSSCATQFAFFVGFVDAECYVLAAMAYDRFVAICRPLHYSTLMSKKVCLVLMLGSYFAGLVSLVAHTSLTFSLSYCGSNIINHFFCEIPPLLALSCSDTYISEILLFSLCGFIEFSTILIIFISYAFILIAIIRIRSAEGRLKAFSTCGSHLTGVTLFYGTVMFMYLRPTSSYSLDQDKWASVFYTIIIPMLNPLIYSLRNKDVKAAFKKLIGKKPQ
Outline: as §1
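Further: active if original authors judged signal statistically different from baseline.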

Compound | odorant receptor agonist call (Or1m1 (Mus musculus)) | odorant receptor agonist call (Or5ar1 (Mus musculus))
C=CC(=C)CCC=C(C)CCC=C(C)C | inactive | inactive
c1ccc2ncccc2c1 | inactive | inactive
CSSCc1ccco1 | inactive | inactive
CC(=O)OC1(C)CCC23CC1C(C)(C)C2CCC3C (centres undefined) | active | inactive
CCCCCOC(=O)CC | inactive | inactive
CC(=O)C1(C)CC2=C(CCCC2(C)C)CC1C (centres undefined) | inactive | inactive
C=C(C)C1CC=C(C)CC1 (centres undefined) | inactive | inactive
CCCCCCCCC=CC=O | inactive | inactive
CC(=O)OCc1ccc2c(c1)OCO2 | inactive | inactive
C1CCOCC1 | inactive | inactive
CC1(C)CC(=O)CC(=O)C1 | inactive | inactive
COc1nccnc1C | inactive | inactive
CCc1ccccc1O | inactive | inactive
CSSSC | inactive | inactive
CCCCCCC(=O)OCCCC | inactive | inactive
Cc1ccc(C(C)C)cc1 | inactive | inactive
Cc1c(C)c(C)c(C=O)c(C)c1C | inactive | inactive
CC1CCC(C(C)C)C(=O)C1 (centres undefined) | inactive | inactive
COC(OC)c1ccccc1 | inactive | inactive
CC(C)CCN | inactive | inactive
OCCCCCCCCCO | inactive | inactive
Cc1occc1SSc1ccoc1C | inactive | inactive
CNc1ccccc1C(=O)OC | inactive | inactive
CC(CC=O)CCCC(C)(C)O (centres undefined) | inactive | inactive
CCCCCOC(=O)CCC | inactive | inactive
CCSCC | inactive | inactive
C=C1C2CCC(C2)C1(C)C (centres undefined) | inactive | inactive
